Each structure is given as a SMILES string. Activity calls are given as the source filed them. The rule behind the calls is not given here.

Usually Ki stands for a measure of affinity in units of concentration, obtained from inhibition or displacement. A lower Ki goes with tighter binding.

Assay [1] has as its target T1, Corticotropin-releasing factor receptor 1 (Homo sapiens, UniProt P34998).
T1 sequence (P34998 whole entry): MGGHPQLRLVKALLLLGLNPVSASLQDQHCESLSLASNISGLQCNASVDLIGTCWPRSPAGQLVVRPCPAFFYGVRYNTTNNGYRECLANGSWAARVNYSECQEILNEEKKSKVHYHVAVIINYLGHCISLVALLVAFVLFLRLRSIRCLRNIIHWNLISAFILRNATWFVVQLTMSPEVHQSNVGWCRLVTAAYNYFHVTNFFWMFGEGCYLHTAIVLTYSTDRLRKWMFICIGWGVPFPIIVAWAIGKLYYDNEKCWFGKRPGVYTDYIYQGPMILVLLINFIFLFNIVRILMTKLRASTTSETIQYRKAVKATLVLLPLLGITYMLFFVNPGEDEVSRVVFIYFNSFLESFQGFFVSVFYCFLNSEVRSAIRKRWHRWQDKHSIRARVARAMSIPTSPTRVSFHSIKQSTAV
The assay can be described thus: Displacement of [125I] Tyr-o-CRF from human […] expressed in human IMR-32 cells after 100 mins. In kind it is cell-based. In short, it runs like this:
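Membranes from transformed IMR-32 cells incubated with 100 pM [125I]Tyr-o-CRF and increasing test-compound concentrations, 100 min, 25 °C. Buffer: 50 mM Tris pH 7.2, 10 mM MgCl2, 0.5% BSA, 0.005% Triton X-100, aprotinin, leupeptin. Stopped with ice-cold 50 mM Tris pH 7.4, 0.2% BSA. Nonspecific binding defined with o-CRF. Values given as Ki.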
(Displacement assays read how much labelled ligand stays bound in the presence of the test substance.)

For assay [2], the target named is T2, Corticotropin-releasing factor receptor 1 (Homo sapiens) (UniProt P34998).
T2 sequence (whole entry): T1 sequence (P34998 whole entry)
The assay can be described thus: Antagonist activity at human CRF1 receptor expressed in human IMR-32 cells assessed as inhibition of CRF-stimulated cAMP production. The class given is functional, cell-based. Background: Changes in cAMP serve as a functional read-out for many G protein-coupled receptors.

In assay [1], `CCN(Cc1ccc(Cl)c(Cl)c1)Cc1c(C(F)(F)F)nc2n(-c3c(C)cc(C)cc3C)c(Cl)cn12` returned a Ki of 580 nM. In addition, the outcome in assay [2] was Active.
In the same order, the values of `Cc1cc(C)c(-n2c(Cl)cn3c(CN(CC4CC4)CC(F)(F)F)c(C(F)(F)F)nc23)c(C)c1` are 5.2 nM and “Active”.
The compound `CCCN(CCC)Cc1c(C(F)(F)F)nc2n(-c3c(C)cc(C)cc3C)c(Cl)cn12` displayed a Ki in assay [1] of 69 nM. The outcome in assay [2] was Active.
Consider `CCCN(CCOC)Cc1c(C(F)(F)F)nc2n(-c3c(C)cc(C)cc3C)c(Cl)cn12`, for which, in assay [1], the affinity, expressed as Ki, was 32 nM. Further, in assay [2], the result was Active.
In assay [1], `CCCN(Cc1c(C(F)(F)F)nc2n(-c3ccc(C)cc3OC)c(Cl)cn12)CC1CC1` had a Ki of 13 nM. For the same compound, in assay [2], the outcome was Active.
Taken in the same sequence, the figures for `CCCN(CCC(F)(F)F)Cc1c(C(F)(F)F)nc2n(-c3c(C)cc(C)cc3C)c(Cl)cn12` were 12 nM and “Active”.
`Cc1cc(C)c(-n2c(Cl)cn3c(CN4CCC(c5ccccc5)C4)c(C(F)(F)F)nc23)c(C)c1` (stereo unspecified) came in with a Ki in assay [1] of 610 nM. Moreover, in assay [2], the outcome was Active.
With `CCN(Cc1ccccc1)Cc1c(C(F)(F)F)nc2n(-c3c(C)cc(C)cc3C)c(Cl)cn12`, the Ki in assay [1] was determined as 350 nM. Moreover, the outcome in assay [2] was Active.
`Cc1cc(C)c(-n2c(Cl)cn3c(CN(C)CCc4ccccc4)c(C(F)(F)F)nc23)c(C)c1`: affinity in assay [1] was put at a Ki of 150 nM. Also, the result in assay [2] was Active.
As to `Cc1cc(C)c(-n2c(Cl)cn3c(CN(CCC(F)(F)F)Cc4ccc(Cl)cc4)c(C(F)(F)F)nc23)c(C)c1`, the Ki in assay [1] was determined as 12 nM. Further, the result in assay [2] was Active.
Taken in the same sequence, the figures for `Cc1cc(C)c(-n2c(Cl)cn3c(CN4CCSCC4)c(C(F)(F)F)nc23)c(C)c1` were 920 nM and “Active”.
In the same order, the values of `Cc1cc(C)c(-n2c(Cl)cn3c(CN(CCc4ccccc4)CCC(F)(F)F)c(C(F)(F)F)nc23)c(C)c1` are 1900 nM and “Active”.
In the same order, the values of `CCCN(Cc1ccc([N+](=O)[O-])cc1)Cc1c(C(F)(F)F)nc2n(-c3c(C)cc(C)cc3C)c(Cl)cn12` are 150 nM and “Active”.
In assay [1], `Cc1cc(C)c(-n2c(Cl)cn3c(CN(CCC(F)(F)F)Cc4ccc(F)cc4)c(C(F)(F)F)nc23)c(C)c1` gave a Ki of 34 nM. The outcome in assay [2] was Active.
In turn, `Cc1cc(C)c(-n2c(Cl)cn3c(CN(CCC4CC4)CC(F)(F)F)c(C(F)(F)F)nc23)c(C)c1` displayed a Ki in assay [1] of 6.3 nM. In addition, the outcome in assay [2] was Active.
`CCCCN(CC)Cc1c(C(F)(F)F)nc2n(-c3c(C)cc(C)cc3C)c(Cl)cn12` displayed a Ki in assay [1] of 78 nM. Besides, the outcome in assay [2] was Active.
In the same order, the values of `CCCN(Cc1c(C(F)(F)F)nc2n(-c3c(C)cc(C)cc3C)c(Cl)cn12)CC(F)(F)F` are 8.3 nM and “Active”.
`Cc1cc(C)c(-n2c(Cl)cn3c(CN4CCCC(C)C4)c(C(F)(F)F)nc23)c(C)c1` (stereo unspecified) had a Ki in assay [1] of 5800 nM. Also, the result in assay [2] was Active.
Taken in the same sequence, the figures for `CCN(Cc1c(C(F)(F)F)nc2n(-c3c(C)cc(C)cc3C)c(Cl)cn12)CC1CC1` were 9 nM and “Active”.
Take `CCN(Cc1ccccc1C)Cc1c(C(F)(F)F)nc2n(-c3c(C)cc(C)cc3C)c(Cl)cn12`: the Ki in assay [1] amounted to 4800 nM. In assay [2], the result was Active.
For `Cc1cc(C)c(-n2c(Cl)cn3c(CN(CCC4CC4)CCC(F)(F)F)c(C(F)(F)F)nc23)c(C)c1`, the Ki in assay [1] was 110 nM. The outcome in assay [2] was Active.
In assay [1], `CCCN(CC1CC1)C(=O)c1c(C)nc2n(-c3c(C)cc(C)cc3C)c(Cl)cn12` yielded a Ki of 61 nM. For the same compound, the result in assay [2] was Active.
With `Cc1cc(C)c(-n2c(Cl)cn3c(CN4CCCCC4)c(C(F)(F)F)nc23)c(C)c1`, the Ki in assay [1] is 1200 nM. Also, in assay [2], the result was Active.
For the compound `CCN(CCC1CC1)Cc1c(C(F)(F)F)nc2n(-c3c(C)cc(C)cc3C)c(Cl)cn12`, in assay [1], the inhibition constant Ki was found to be 13 nM. Moreover, the outcome in assay [2] was Active.
Compound `CCCN(Cc1ccc(Cl)cc1)Cc1c(C(F)(F)F)nc2n(-c3c(C)cc(C)cc3C)c(Cl)cn12` registered a Ki in assay [1] of 28 nM. In assay [2], the outcome was Active.
`Cc1cc(C)c(-n2c(Cl)cn3c(CN(C)CCc4ccncc4)c(C(F)(F)F)nc23)c(C)c1` displayed an inhibition constant Ki in assay [1] of 7600 nM. The result in assay [2] was Active.
Compound `CCCN(Cc1c(C(F)(F)F)nc2n(-c3c(C)cc(C)cc3C)ccn12)CC1CC1` had a Ki in assay [1] of 470 nM. For the same compound, the result in assay [2] was Active.
`CCN(Cc1c(C(F)(F)F)nc2n(-c3c(C)cc(C)cc3C)c(Cl)cn12)CC1CCC1` showed a Ki in assay [1] of 16 nM. In addition, the result in assay [2] was Active.
`CCCN(Cc1c(C(F)(F)F)nc2n(-c3c(C)cc(C)cc3Cl)c(Cl)cn12)CC1CC1` came in with a Ki in assay [1] of 4.2 nM. Besides, in assay [2], the outcome was Active.
In assay [1], `CCCN(Cc1ccccc1)Cc1c(C(F)(F)F)nc2n(-c3c(C)cc(C)cc3C)c(Cl)cn12` came in with a Ki of 170 nM. In assay [2], the result was Active.
Taken in the same sequence, the figures for `Cc1cc(C)c(-n2c(Cl)cn3c(CN4CCCC4Cc4ccccc4)c(C(F)(F)F)nc23)c(C)c1` (stereo unspecified) were 190 nM and “Active”.
In assay [1], `C=C(C)CN(CC)Cc1c(C(F)(F)F)nc2n(-c3c(C)cc(C)cc3C)c(Cl)cn12` displayed a Ki of 67 nM. Further, the result in assay [2] was Active.
As to `Cc1cc(C)c(-n2c(Cl)cn3c(CN(CCC(F)(F)F)Cc4ccccc4)c(C(F)(F)F)nc23)c(C)c1`, the Ki in assay [1] was found to be 43 nM. The outcome in assay [2] was Active.
For `CCN(CCc1ccccc1)Cc1c(C(F)(F)F)nc2n(-c3c(C)cc(C)cc3C)c(Cl)cn12`, in assay [1], the inhibition constant Ki came to 6 nM. For the same compound, the outcome in assay [2] was Active.
In assay [1], `Cc1cc(C)c(-n2c(Cl)cn3c(CN4CC=CCC4)c(C(F)(F)F)nc23)c(C)c1` returned a Ki of 760 nM. The outcome in assay [2] was Active.
In the case of `Cc1cc(C)c(-n2c(Cl)cn3c(CN(C)Cc4ccccc4)c(C(F)(F)F)nc23)c(C)c1`, the Ki in assay [1] turned out to be 160 nM. Moreover, in assay [2], the result was Active.
Consider `CCCN(Cc1c(C(F)(F)F)nc2n(-c3c(C)cc(C)cc3C)c(Cl)cn12)CC1CC1`, for which the affinity in assay [1], expressed as Ki, was 9.1 nM. Moreover, in assay [2], the result was Active.
Regarding `Cc1cc(C)c(-n2c(Cl)cn3c(CN(CCC(F)(F)F)CC4CC4)c(C(F)(F)F)nc23)c(C)c1`, the affinity in assay [1] corresponds to a Ki of 16 nM. For the same compound, the result in assay [2] was Active.
Turning to `Cc1cc(C)c(-n2c(Cl)cn3c(CN(C)CCc4ccccn4)c(C(F)(F)F)nc23)c(C)c1`, in assay [1], affinity was put at a Ki of 4300 nM. Besides, the result in assay [2] was Active.
As to `Cc1cc(C)c(-n2c(Cl)cn3c(CN(CC4CCC4)CC(F)(F)F)c(C(F)(F)F)nc23)c(C)c1`, the Ki in assay [1] is 13 nM. Moreover, the outcome in assay [2] was Active.
For the compound `Cc1cc(C)c(-n2c(Cl)cn3c(CN(C)Cc4ccco4)c(C(F)(F)F)nc23)c(C)c1`, the affinity in assay [1], expressed as Ki, was 180 nM. For the same compound, the result in assay [2] was Active.
With `CCCN(Cc1cccc(F)c1)Cc1c(C(F)(F)F)nc2n(-c3c(C)cc(C)cc3C)c(Cl)cn12`, in assay [1], the Ki turned out to be 260 nM. Besides, the result in assay [2] was Active.
The compound `Cc1cc(C)c(-n2c(Cl)cn3c(CN4CCCC4c4ccccc4)c(C(F)(F)F)nc23)c(C)c1` (stereo unspecified) registered a Ki in assay [1] of over 7000 nM. Moreover, the result in assay [2] was Active.
`CCCN(CC1CC1)C(=O)c1c(C(F)(F)F)nc2n(-c3c(C)cc(C)cc3C)c(Cl)cn12` had a Ki in assay [1] of 33 nM. For the same compound, the outcome in assay [2] was Active.
In the case of `C=CCN(CCC)Cc1c(C(F)(F)F)nc2n(-c3c(C)cc(C)cc3C)c(Cl)cn12`, the Ki in assay [1] worked out at 4.5 nM. Further, the outcome in assay [2] was Active.
For the compound `Cc1cc(C)c(-n2c(Cl)cn3c(CN4CCCCC4C)c(C(F)(F)F)nc23)c(C)c1` (stereo unspecified), the Ki in assay [1] amounted to 1600 nM. Further, the result in assay [2] was Active.
Turning to `Cc1cc(C)c(-n2c(Cl)cn3c(CN(CCc4ccccc4)CC(F)(F)F)c(C(F)(F)F)nc23)c(C)c1`, the Ki in assay [1] was 350 nM. For the same compound, the result in assay [2] was Active.
Take `Cc1cc(C)c(-n2c(Cl)cn3c(CN4CCOCC4)c(C(F)(F)F)nc23)c(C)c1`: the Ki in assay [1] is 1700 nM. In assay [2], the outcome was Active.
As to `CCCCN(Cc1ccccc1)Cc1c(C(F)(F)F)nc2n(-c3c(C)cc(C)cc3C)c(Cl)cn12`, the Ki in assay [1] stood at 130 nM. Further, the result in assay [2] was Active.
Consider `CCCN(CCC1CC1)Cc1c(C(F)(F)F)nc2n(-c3c(C)cc(C)cc3C)c(Cl)cn12`, for which the Ki in assay [1] was found to be 53 nM. The outcome in assay [2] was Active.
Regarding `CCCN(Cc1ccc(F)cc1)Cc1c(C(F)(F)F)nc2n(-c3c(C)cc(C)cc3C)c(Cl)cn12`, in assay [1], the affinity, expressed as Ki, was 350 nM. For the same compound, the result in assay [2] was Active.
In the case of `Cc1cc(C)c(-n2c(Cl)cn3c(CN(C)CCc4cccnc4)c(C(F)(F)F)nc23)c(C)c1`, the affinity in assay [1], expressed as Ki, was 1900 nM. In addition, the outcome in assay [2] was Active.
In the same order, the values of `CCCN(Cc1c(C(F)(F)F)nc2n(-c3c(C)cc(C)cc3C)c(Cl)cn12)CC1CCC1` are 5.3 nM and “Active”.
